Measurements: ChEMBL document CHEMBL4334446, “Evaluating the effects of fluorine on biological properties and metabolic stability of some antitubulin 3-substituted 7-phenyl-pyrroloquinolinones” (Eur J Med Chem, 2019)

Assays:
[1] = Selectivity ratio of GI50 for human PBL cells to GI50 for human DND41 cells incubated for 72 hrs by MTT assay
How it was run: (§1)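 Leukemia cells (CEM, DND-41, Jurkat) were grown in RPMI-1640 at 8×10³ cells/well and left 18 h. Donor PBL were gradient-separated, held overnight in RPMI-1640/10% FBS, and non-adherent cells set at 5×10^5 cells/mL without PHA (resting). Both were exposed 72 h to graded concentrations, read by MTT. The ratio is PBL GI50 over leukemia GI50.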

[2] = Metabolic stability in human liver microsomes at 10 uM incubated for 15 mins in presence of NADPH and non-selective CYP inhibitor quercetin by HPLC analysis; assay type: ADME, Microsome; details: 0.25 h
How it was run: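 Compound (10 µM) was incubated 0 and 15 min at 37 °C with pooled HLMs and 1 mM NADPH in 0.1 M KH2PO4 pH 7.4, with or without 100 µM quercetin. Parent remaining was measured by HPLC-fluorescence relative to 0 min; mean ± SD, n = 3.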

[3] = Time-dependent metabolic stability in human liver microsomes at 10 uM incubated for 30 mins in presence of NADPH by HPLC analysis; assay type: ADME, Microsome; details: 0.5 h
How it was run: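 Pooled mixed-gender HLMs (0.5 mg/mL) plus 1 mM NADPH in 0.1 M KH₂PO₄ pH 7.4, compound 10 μM final, 37 °C. Reaction started with microsomes after 3-min equilibration. Stopped with ice-cold acetonitrile at 0, 2, 5, 15, 30 min, then HPLC-fluorescence of supernatant. Percent remaining vs 0 min (mean ± SD, n = 3). Half-life = 0.693/k from linear regression of Ln % remaining vs time.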

HT-29 = test: Growth inhibition of human HT-29 cells incubated for 72 hrs by MTT assay; assay type: functional; details: HT-29, 72 h
[4] = Metabolic stability in human liver microsomes assessed as half life at 10 uM incubated for 30 mins in presence of NADPH by HPLC analysis; assay type: ADME, Microsome
How it was run: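 Compound (10 µM) was incubated at 37 °C with 0.5 mg/mL pooled HLMs and 1 mM NADPH in 0.1 M KH2PO4 pH 7.4, sampled at 0, 2, 5, 15 and 30 min. Controls without NADPH, or buffer only, ran 0 and 30 min. Parent was quantified by HPLC-fluorescence as % of the 0 min level, n = 3. t1/2 = 0.693/k, with k from regression of ln % remaining versus time.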

Tubulin = Tubulin (Bos taurus, UniProt Q6B856+Q862L2+Q862F3); test: Inhibition of bovine brain tubulin polymerization preincubated for 15 mins followed by GTP addition and measured for 20 mins by turbidimetry-based spectrophotometric method
How it was run: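 Bovine brain tubulin (10 µM) was preincubated with varying compound concentrations in 0.8 M monosodium glutamate, pH 6.6, for 15 min at 30 °C, then cooled to 0 °C. GTP was added to 0.4 mM final and the mix warmed to 30 °C. Turbidity was followed at 350 nm. IC50 = concentration inhibiting extent of assembly 50% after 20 min.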

[5] = Growth inhibition of multidrug-resistant human CEM/VBL100 cells incubated for 72 hrs by MTT assay; assay type: functional; details: CEM/VBL100, 72 h
How it was run: (§2)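 Leukemia lines were grown in RPMI-1640; the CEM^Vbl-100 medium also contained 100 ng/mL vinblastine. Cells were seeded at 8 × 10³ per well and left 18 h at 37 °C, 5% CO2. Medium was then replaced with fresh medium holding graded compound concentrations (DMSO stocks), in triplicate, for 72 h. Viability was read by MTT, and GI50 = concentration inhibiting proliferation 50%.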

[6] = Growth inhibition of human PBL cells incubated for 72 hrs by MTT assay; assay type: cell-based; details: PBL cells (peripheral blood lymphocytes)
How it was run: (§3)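 PBL from healthy donors were isolated on a Lymphoprep gradient, held overnight in RPMI-1640 with 10% FBS, and the non-adherent cells resuspended at 5 × 10^5 cells/mL. Proliferating cultures got 2.5 µg/mL PHA; resting cultures got none. Compound was added at several concentrations for 72 h and viability read by MTT. GI50 reported as mean ± SEM of three experiments.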

[7] = Selectivity ratio of GI50 for PHA-stimulated human PBL cells to GI50 for human Jurkat cells incubated for 72 hrs by MTT assay
How it was run: (§4)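 Leukemia cells (CEM, DND-41, Jurkat) were grown in RPMI-1640 at 8×10³ cells/well and left 18 h. Donor PBL were gradient-separated, held overnight, and non-adherent cells set at 5×10^5 cells/mL with 2.5 µg/mL PHA. Both were exposed 72 h at 37 °C to graded compound concentrations, read by MTT. The ratio is PBL GI50 over leukemia GI50.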

Jurkat = test: Growth inhibition of human Jurkat cells incubated for 72 hrs by MTT assay; assay type: functional; how it was run: as §2
[8] = Growth inhibition of PHA-stimulated human PBL cells incubated for 72 hrs by MTT assay; assay type: cell-based; details: PHA-stimulated PBL cells (peripheral blood lymphocytes); how it was run: as §3
CCRF-CEM = test: Growth inhibition of human CEM cells incubated for 72 hrs by MTT assay; assay type: functional; how it was run: as §2
[9] = Stability in phosphate buffer at pH 7.4 at 10 uM incubated for 30 mins by HPLC analysis; assay type: physicochemical; details: pH 7.4, 0.5 h
How it was run: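 No microsomes or NADPH: compound (10 μM final) held in 0.1 M KH₂PO₄ pH 7.4 at 37 °C. Samples taken at 0 and 30 min, quenched with ice-cold acetonitrile, centrifuged, analysed by HPLC with fluorescence detection. Percent parent remaining relative to 0 min; mean ± SD, n = 3.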

[10] = Metabolic stability in human liver microsomes at 10 uM incubated for 30 mins in phosphate buffer at pH 7.4 by HPLC analysis; assay type: ADME, Microsome; details: pH 7.4, 0.5 h
How it was run: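 Test compound (10 μM, final) incubated at 37 °C with pooled mixed-gender HLMs (0.5 mg/mL) in 0.1 M KH₂PO₄ pH 7.4 without NADPH. Sampled at 0 and 30 min, quenched with ice-cold acetonitrile, centrifuged, supernatant analysed by HPLC with fluorescence detection (ex 344/em 493 nm). Percent remaining calculated from peak area relative to 0 min; mean ± SD, n = 3.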

[11] = Selectivity ratio of GI50 for human PBL cells to GI50 for human CEM cells incubated for 72 hrs by MTT assay; assay type: functional; how it was run: as §1
MCF7 = test: Growth inhibition of human MCF7 cells incubated for 72 hrs by MTT assay; assay type: functional; details: MCF7, 72 h
HL-60 = test: Growth inhibition of human HL60 cells incubated for 72 hrs by MTT assay; assay type: functional; details: HL-60, 72 h; how it was run: as §2
HeLa = test: Growth inhibition of human HeLa cells incubated for 72 hrs by MTT assay; assay type: functional
RS4-11 = test: Growth inhibition of human RS4:11 cells incubated for 72 hrs by MTT assay; assay type: functional; details: RS4-11, 72 h; how it was run: as §2
Tubulin (Bos taurus) = Tubulin (Bos taurus) (UniProt Q6B856+Q862L2+Q862F3); test: Inhibition of [3H]colchicine binding to bovine brain tubulin at 5 uM relative to control
How it was run: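 Bovine brain tubulin at 1 µM was incubated with 5 µM [3H]colchicine and the test compound at 5 µM. Inhibition of colchicine binding was measured relative to a control.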

[12] = Selectivity ratio of GI50 for PHA-stimulated human PBL cells to GI50 for human DND41 cells incubated for 72 hrs by MTT assay; how it was run: as §4

SMILES	RatioGI50 [1]	Stability [2]	Stability [3]	GI50 (HT-29)	half-life at 10 µM [4]	IC50 (Tubulin)	GI50 [5]	GI50 at 72 h [6]	RatioGI50 [7]	GI50 (Jurkat)	GI50 at 72 h [8]	GI50 (CCRF-CEM)	Stability [9]	Stability [10]	RatioGI50 [11]	GI50 (MCF7)	GI50 (HL-60)	GI50 (HeLa)	GI50 (RS4-11)	inhibition (Tubulin (Bos taurus))	further results
CCn1ccc2c3c(=O)cc(-c4ccccc4F)[nH]c3ccc21	10000 - 30000	Stable	Unstable	1.1 nM	11.4 min	960 nM	1.1 nM	28000 nM	10000 - 30000	0.19 nM	15200 nM	3.1 nM	Stable	Stable	10000 - 30000	247 nM	0.17 nM	1.2 nM	0.09 nM	77%	RatioGI50 [12]: 10000 - 30000
CCn1ccc2c3c(=O)cc(-c4ccccc4)[nH]c3ccc21	10000 - 30000	Stable	Unstable	32 nM	17.3 min	570 nM	4 nM	> 100000 nM	10000 - 30000	0.5 nM	7600 nM	14 nM	Stable	Stable	10000 - 30000	40 nM	0.5 nM	11 nM	2 nM	73%	RatioGI50 [12]: 10000 - 30000
